Experiments:
[1] = Inhibitory concentration towards rat mitochondrial F1F0-ATP synthase using a hexokinase / glucose-6-phosphate dehydrogenase coupled assay
Method in brief: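 ATP synthesis was run in 10 mM HEPES pH 8. Diluted enzyme was mixed with glucose, MgCl2, KPO4, potassium succinate and AMP (to block adenylate kinase) and incubated 30 min with gentle shaking. Inhibitor was then added from 50% DMSO (final DMSO 5%) for 15 min. Coupling enzymes started the reaction, and the rise in A340 was monitored.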

[2] = molecular target: Mitochondrial F1F0 ATP synthase (Rattus norvegicus); assay: Inhibitory concentration towards rat mitochondrial F1F0 ATP hydrolase using a pyruvate kinase / lactate dehydrogenase system
[3] = Inhibitory concentration towards rat mitochondrial F1F0-ATP synthase using a pyruvate kinase / lactate dehydrogenase system

Row | Compound | IC50 [1] [µM] | IC50 [2] [µM] | IC50 [3] [µM]
1 | CC1(C)Oc2ccc(S(=O)(=O)N3CCCCC3)cc2[C@H](N(Cc2ncc[nH]2)c2ccc(Cl)cc2)[C@H]1O | 18 | – | –
2 | CC1(C)Oc2ccc(C#N)cc2[C@H](/N=C(/NC#N)Nc2ccc(Cl)cc2)[C@H]1O | 12 | > 100 | –
3 | CC1(C)Oc2ccc(C#N)cc2[C@@H](N(Cc2ncc[nH]2)c2ccc(Cl)cc2)[C@@H]1O | 3.8 | 0.24 | –
4 | CC1(C)Oc2ccc(C#N)cc2[C@H](N(Cc2ncco2)c2ccccc2)[C@H]1O | – | > 100 | –
5 | CC1(C)Oc2ccc(C#N)cc2[C@@H](N(Cc2ncc[nH]2)c2ccccc2)[C@@H]1O | – | 4.2 | –
6 | CC1(C)Oc2ccc(C#N)cc2[C@H](N(Cc2ncc[nH]2)c2ccccc2)[C@H]1O | – | 2 | –
7 | CC1(C)Oc2ccc(C#N)cc2[C@@H](/N=C(\NC#N)Nc2ccc(Cl)cc2)[C@@H]1O | 30 | – | > 100
8 | CC1(C)Oc2ccc(C#N)cc2C(N(Cc2ncc[nH]2)c2ccc(Cl)cc2)C1O (racemic) | – | 470 | –
9 | CC1(C)Oc2ccc(C#N)cc2C(Nc2ccc(Cl)cc2)C1O (racemic) | – | 45 | –
10 | CC1(C)Oc2ccc(C#N)cc2[C@H](N(Cc2ncc[nH]2)c2ccc(Cl)cc2)[C@H]1O [BMS-191095] | 4 | 0.48 | –
11 | COc1ccc(Cl)cc1C(=O)NCCc1ccc(S(=O)(=O)NC(=O)NC2CCCCC2)cc1 [GLYBURIDE] | > 100 | – | –

Reference: ChEMBL document CHEMBL1148474, “Small molecule mitochondrial F1F0 ATPase hydrolase inhibitors as cardioprotective agents. Identification of 4-(N-arylimidazole)-substituted benzopyran derivatives as selective hydrolase inhibitors” (J Med Chem, 2004)
